Experimental data: ChEMBL document CHEMBL1142008, “Discovery and investigation of a novel class of thiophene-derived antagonists of the human glucagon receptor” (Bioorg Med Chem Lett, 2005)
One block for each compound: values may come before it.

How the values were obtained:
Glucagon receptor [1] = target: T1, Glucagon receptor (Homo sapiens, UniProt P47871); assay: Inhibitory concentration towards binding of [125I]glucagon to the human glucagon receptor expressed in CHO cells; type: cell-based
Glucagon receptor [2] = target: T1, Glucagon receptor; assay: Inhibition of glucagon induced cAMP accumulation in human glucagon receptor transfected CHO cells; type: functional, cell-based
Procedure, shortened: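 Functional antagonism in CHO cells transfected with human glucagon receptor. Read-out is inhibition of glucagon-induced cAMP accumulation. Mean of at least two experiments, SD <50% of mean.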

[3] = Maximum plasma concentration measured in mouse after peroral administration of 2 mg/kg; type: ADME, organism-based; design: dose 2 mg/kg, route oral; conditions: po
Procedure, shortened: (§1)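 Mouse PK, n = 3 mice per route. Dosed both IV and PO: 1.0 mg/kg IV / 2.0 mg/kg PO for one compound, 5.0 mg/kg IV / 10.0 mg/kg PO for others. Plasma clearance, Vdss, t1/2, Cmax, dose-normalized oral AUC and F% derived.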

[4] = Half life measured in mouse after intravenous administration of 1 mg/kg; type: ADME, organism-based; design: dose 1 mg/kg, route intravenous; conditions: in vivo; procedure, shortened: as §1
[5] = Plasma clearance measured in mouse after peroral administration of 2 mg/kg; n = 3; type: ADME, organism-based; design: dose 2 mg/kg, route oral; conditions: in vivo, po; procedure, shortened: as §1
[6] = Plasma clearance measured in mouse after intravenous administration of 1 mg/kg; n = 3; type: ADME, organism-based; design: dose 1 mg/kg, route intravenous; conditions: in vivo; procedure, shortened: as §1
[7] = Steady state volume distribution measured in mouse after peroral administration of 2 mg/kg; type: ADME, organism-based; design: dose 2 mg/kg, route oral; conditions: in vivo, po; procedure, shortened: as §1
[8] = Steady state volume distribution measured in mouse after intravenous administration of 1 mg/kg; type: ADME, organism-based; design: dose 1 mg/kg, route intravenous; conditions: in vivo, read-out: Vdss; procedure, shortened: as §1
[9] = Oral bioavailability in mouse (dose 2 mg/kg); type: ADME, organism-based; conditions: in vivo; procedure, shortened: as §1
[10] = Bioavailability in mouse (dose 1 mg/kg i.v.); type: ADME, organism-based; conditions: in vivo, iv; procedure, shortened: as §1
[11] = Half life measured in mouse after peroral administration of 2 mg/kg; type: ADME, organism-based; design: dose 2 mg/kg, route oral; conditions: in vivo, po; procedure, shortened: as §1
[12] = Maximum plasma concentration measured in mouse after oral administration of 2 mg/kg
[13] = Maximum plasma concentration measured in mouse after intravenous administration of 1 mg/kg; type: ADME, organism-based; design: dose 1 mg/kg, route intravenous; procedure, shortened: as §1
Glucagon receptor [14] = target: T1, Glucagon receptor; assay: Percent inhibition of glucagon induced cAMP accumulation in human glucagon receptor transfected CHO cells at a compound concentration of 10 uM; type: functional, cell-based
Procedure, shortened: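 Functional antagonism in CHO cells transfected with human glucagon receptor. Read-out is inhibition of glucagon-induced cAMP accumulation. Reported as IC50, or as percent inhibition at 10 µM compound. Mean of at least two experiments, SD <50% of mean.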

T1 sequence (P47871 whole entry): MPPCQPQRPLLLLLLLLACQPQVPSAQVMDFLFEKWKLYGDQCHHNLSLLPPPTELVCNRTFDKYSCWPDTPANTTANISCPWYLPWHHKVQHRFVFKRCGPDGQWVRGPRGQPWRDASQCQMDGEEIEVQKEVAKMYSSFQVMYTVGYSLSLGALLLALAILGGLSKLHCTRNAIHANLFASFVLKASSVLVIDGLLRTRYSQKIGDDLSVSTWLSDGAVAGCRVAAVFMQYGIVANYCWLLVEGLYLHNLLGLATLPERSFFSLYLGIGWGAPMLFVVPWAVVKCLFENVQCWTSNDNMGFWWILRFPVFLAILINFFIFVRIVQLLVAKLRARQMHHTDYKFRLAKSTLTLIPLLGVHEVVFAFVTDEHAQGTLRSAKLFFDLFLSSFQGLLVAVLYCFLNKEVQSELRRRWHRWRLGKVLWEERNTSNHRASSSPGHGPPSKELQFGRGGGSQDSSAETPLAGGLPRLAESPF

IC50 (Glucagon receptor [1]): 118 nM | IC50 (Glucagon receptor [2]): 59 nM
SMILES: CCC(CC)C(=O)Nc1sc2c(c1C#N)CCC(N(C)C1CCCc3ccccc31)C2 (single isomer, unassigned; form 2)

IC50 (Glucagon receptor [1]): 92 nM | Cmax [3]: 80 nM | half-life [4]: 1.9 h | Clp [5]: 50 mL/min/kg | Clp [6]: 50 mL/min/kg | Vdss [7]: 3.4 L/kg | Vd [8]: 3.4 L/kg | bioavailability [9]: 9.2% | bioavailability [10]: 9.2% | half-life [11]: 1.9 h | IC50 (Glucagon receptor [2]): 63 nM | Cmax [12]: 80 nM
SMILES: CCC(CC)C(=O)Nc1sc2c(c1C#N)CCC(N(C)Cc1ccc(Cl)cc1Cl)C2 (stereo unspecified)

IC50 (Glucagon receptor [1]): 89 nM | Cmax [3]: 800 nM | Cmax [13]: 800 nM | half-life [4]: 5.1 h | Clp [5]: 23 mL/min/kg | Clp [6]: 23 mL/min/kg | Vdss [7]: 8.7 L/kg | Vd [8]: 8.7 L/kg | bioavailability [9]: 36% | bioavailability [10]: 36% | half-life [11]: 5.1 h | IC50 (Glucagon receptor [2]): 34 nM
SMILES: CCC(CC)C(=O)Nc1sc(-c2nc(Cc3ccc(Cl)cc3Cl)no2)c(C)c1C#N

IC50 (Glucagon receptor [1]): 368 nM | Cmax [3]: 800 nM | Cmax [13]: 800 nM | half-life [4]: 2.7 h | Clp [5]: 84 mL/min/kg | Clp [6]: 84 mL/min/kg | Vdss [7]: 16 L/kg | Vd [8]: 16 L/kg | bioavailability [9]: 39% | bioavailability [10]: 39% | half-life [11]: 2.7 h | IC50 (Glucagon receptor [2]): 185 nM
SMILES: CCC(CC)C(=O)Nc1sc(-c2nc(CC(C)C)no2)c(C)c1C#N

IC50 (Glucagon receptor [1]): 129 nM | IC50 (Glucagon receptor [2]): 59 nM
SMILES: CCC(CC)C(=O)Nc1sc2c(c1C#N)CCC(N(Cc1ccc(Cl)cc1Cl)C(C)C)C2 (stereo unspecified)

IC50 (Glucagon receptor [1]): 153 nM | IC50 (Glucagon receptor [2]): 41 nM
SMILES: CCC(CC)C(=O)Nc1sc(C(=O)N(Cc2ccc(Cl)cc2Cl)C(C)C)c(C)c1C#N

SMILES: CCC(C)(C)C1CCc2c(sc(NC(=O)c3ccc(Br)cc3)c2C#N)C1 (stereo unspecified)
IC50 (Glucagon receptor [1]): > 20000 nM

IC50 (Glucagon receptor [1]): 181 nM | IC50 (Glucagon receptor [2]): 129 nM
SMILES: CCC(CC)C(=O)Nc1sc2c(c1C#N)CCC(C(C)(C)CC)C2 (stereo unspecified)

IC50 (Glucagon receptor [1]): 870 nM | inhibition (Glucagon receptor [14]): 38%
SMILES: CCC(CC)C(=O)Nc1sc2c(c1C(N)=O)CCC(C(C)(C)CC)C2 (stereo unspecified)

IC50 (Glucagon receptor [1]): 3210 nM
SMILES: CCC(CC)C(=O)Nc1sc(-c2nnc(CC(C)C)o2)c(C)c1C#N

IC50 (Glucagon receptor [1]): 139 nM | IC50 (Glucagon receptor [2]): 158 nM
SMILES: CCC(CC)C(=O)Nc1sc2c(c1C#N)CCC(N(C)C1CCCc3ccccc31)C2 (single isomer, unassigned; form 1)

IC50 (Glucagon receptor [1]): 3820 nM
SMILES: CCC(CC)C(=O)Nc1sc2c(c1C#N)CCC(N(C)Cc1ccccc1)C2 (stereo unspecified)
